Data from ChEMBL document CHEMBL4428027, “3-Hydroxypyrimidine-2,4-diones as Selective Active Site Inhibitors of HIV Reverse Transcriptase-Associated RNase H: Design, Synthesis, and Biochemical Evaluations” (J Med Chem, 2016).
Values belong to the compound of their own block, whether it stands above or below them. Active and inactive are the calls of the source. No cut-off for these calls is given here.

Assays:
[1] = target: T1, Human immunodeficiency virus type 1 reverse transcriptase (Human immunodeficiency virus 1, UniProt Q72547); test: Inhibition of RNase H activity of full length recombinant HIV1 reverse transcriptase assessed as reduction in nonspecific internal cleavage using HTS1 substrate
Summary of the method: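 Recombinant p66/p51 RT heterodimer. Fluorescent RNA/DNA duplex substrate HTS-1 measures internal cleavage. IC50 is the mean of at least three independent experiments.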

[2] = target: T1, Human immunodeficiency virus type 1 reverse transcriptase; test: Inhibition of RNase H activity of full length recombinant HIV1 reverse transcriptase assessed as reduction in DNA 3'-end cleavage using HTS2 substrate
Summary of the method: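 Recombinant p66/p51 RT heterodimer. Fluorescent RNA/DNA duplex substrate HTS-2 reports DNA 3′-end-directed (polymerase-dependent) cleavage. IC50 is the mean of at least three independent experiments.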

[3] = target: T1, Human immunodeficiency virus type 1 reverse transcriptase; test: Inhibition of RNase H activity of full length recombinant HIV1 reverse transcriptase assessed as reduction in RNA 5'-end directed cleavage using HTS3 substrate
[4] = target: T1, Human immunodeficiency virus type 1 reverse transcriptase; test: Inhibition of re-constituted HIV1 reverse transcriptase RNase H domain fragment
Summary of the method: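 Secondary check using a catalytically active, isolated HIV RNase H domain fragment (reconstituted) with duplex substrate HTS-1.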

[5] = target: T1, Human immunodeficiency virus type 1 reverse transcriptase; test: Inhibition of polymerase activity of HIV1 reverse transcriptase using poly(rA)-oligo(dT)16 and [3H]-TTP incubated for 20 mins by liquid scintillation spectrometry
Summary of the method: (§1)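 Reaction mix: 10 µM [3H]-TTP, 40 nM poly(rA)-oligo(dT)16, 50 mM Tris-HCl pH 7.4 (37°C), 60 mM KCl, 5 mM MgCl2. Started with 10 nM RT; 20 min at 37°C. Quenched in ice-cold 10% TCA with 20 mM sodium pyrophosphate, then glass-fibre filtered and washed with TCA and ethanol. Label incorporation read by liquid scintillation.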

[6] = Toxicity against human HeLa P4/R5 cells; assay type: cell-based
[7] = target: Human immunodeficiency virus type 1 integrase (Human immunodeficiency virus 1, UniProt Q7ZJM1); test: Inhibition of HIV integrase pre-incubated for 10 mins before addition of oligo-5'-biotin ATGTGGAAAATCTCTAGCA annealed with ACTGCTAGAGATTTTCCACAT 3'-Cy5) substrate
[8] = test system: Human immunodeficiency virus 1; test: Antiviral activity against HIV1 infected in human HeLa P4/R5 cells assessed as reduction in viral growth pre-incubated with cells for 16 hrs followed by additional 48 hrs incubation by fluorescence-based beta-galactosidase detection assay; assay type: functional, organism-based
Summary of the method: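 P4R5 HeLa indicator cells (CD4, CXCR4, CCR5; HIV LTR-driven β-galactosidase reporter), 5×10^3 cells/well in DMEM/10% FBS with puromycin 0.5 µg/ml. Drug added 16 h before HIV exposure, then 48 h further incubation. Infection read by fluorescence-based β-galactosidase detection.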

[9] = target: Human immunodeficiency virus type 1 reverse transcriptase (Human immunodeficiency virus 1) (UniProt Q72547); test: Inhibition of HIV1 polymerase activity of reverse transcriptase using poly(rA)-oligo(dT)16 and [3H]-TTP up to 25 uM incubated for 20 mins by liquid scintillation spectrometry; summary of the method: as §1
[10] = target: Human immunodeficiency virus type 1 reverse transcriptase (Human immunodeficiency virus 1) (UniProt Q72547); test: Inhibition of RNase H activity of full length recombinant HIV1 reverse transcriptase assessed as reduction in nonspecific internal cleavage up to 25 uM using HTS1 substrate
[11] = target: Human immunodeficiency virus type 1 reverse transcriptase (Human immunodeficiency virus 1) (UniProt Q72547); test: Inhibition of RNase H activity of full length recombinant HIV1 reverse transcriptase assessed as reduction in RNA 5'-end directed cleavage up to 25 uM using HTS3 substrate
[12] = target: Human immunodeficiency virus type 1 reverse transcriptase (Human immunodeficiency virus 1) (UniProt Q72547); test: Inhibition of re-constituted HIV1 reverse transcriptase RNase H domain fragment up to 25 uM
Summary of the method: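 Secondary check using a catalytically active, isolated HIV RNase H domain fragment (reconstituted) with duplex substrate HTS-1. […] Upper test concentration 25 µM.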

[13] = target: Human immunodeficiency virus type 1 reverse transcriptase (Human immunodeficiency virus 1) (UniProt Q72547); settings: up to 25 µM

Sequence of Human immunodeficiency virus type 1 integrase (Q7ZJM1 whole entry): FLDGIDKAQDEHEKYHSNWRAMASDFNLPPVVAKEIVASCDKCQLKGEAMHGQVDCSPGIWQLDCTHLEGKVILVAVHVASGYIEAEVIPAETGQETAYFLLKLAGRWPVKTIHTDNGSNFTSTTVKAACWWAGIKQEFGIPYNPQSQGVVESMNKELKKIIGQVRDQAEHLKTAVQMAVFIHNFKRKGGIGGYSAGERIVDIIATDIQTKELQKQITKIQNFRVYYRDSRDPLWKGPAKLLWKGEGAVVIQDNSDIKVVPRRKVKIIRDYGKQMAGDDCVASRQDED

Structure (SMILES): COc1ccc(-c2cccc(Nc3cc(=O)n(O)c(=O)[nH]3)c2)cc1
IC50 ([1]; read-out: IC50): 200 nM | IC50 ([2]; read-out: IC50): 0.3 µM | IC50 ([3]; read-out: IC50): 0.4 µM | IC50 ([4]; read-out: IC50): 100 nM | IC50 ([5]; read-out: IC50): 6.3 µM | CC50 [6]: > 25 µM | IC50 [7]: > 100 µM | Activity [8]: inactive

Structure (SMILES): Cn1c(Oc2ccc(-c3ccc(O)cc3)cc2)cc(=O)n(O)c1=O
IC50 ([1]; read-out: IC50): 2200 nM | IC50 ([2]; read-out: IC50): 15 µM | IC50 ([3]; read-out: IC50): 11 µM | IC50 [5]: Not Active | IC50 [7]: 12 µM

Structure (SMILES): Cc1noc(C)c1-c1ccc(Nc2cc(=O)n(O)c(=O)n2C)cc1
IC50 ([1]; read-out: IC50): 1600 nM | IC50 ([2]; read-out: IC50): 4.4 µM | IC50 ([3]; read-out: IC50): 3.8 µM | IC50 [5]: Not Active | IC50 [7]: 25 µM

IC50 [1]: Not Active | IC50 [2]: Not Active | IC50 [3]: Not Active | IC50 [4]: Not Active | IC50 [5]: Not Active | inhibition [9]: inactive | inhibition [10]: inactive | inhibition [11]: inactive | inhibition [12]: inactive | inhibition [13]: inactive
Structure (SMILES): Cn1c(Nc2cccc(C3CCOC3)c2)cc(=O)n(O)c1=O (centres undefined)
CC50 [6]: > 25 µM

Structure (SMILES): COc1cccc(-c2cccc(Nc3cc(=O)n(O)c(=O)n3C)c2)c1
IC50 ([1]; read-out: IC50): 600 nM | IC50 ([2]; read-out: IC50): 3.5 µM | IC50 ([3]; read-out: IC50): 4.3 µM | IC50 ([4]; read-out: IC50): 1700 nM | IC50 [5]: Not Active | CC50 [6]: 10 µM | IC50 [7]: 4.6 µM

Structure (SMILES): Cn1c(Nc2cccc(-c3ccccc3)c2)cc(=O)n(O)c1=O
IC50 ([1]; read-out: IC50): 850 nM | IC50 ([2]; read-out: IC50): 3.5 µM | IC50 ([3]; read-out: IC50): 3.4 µM | IC50 [5]: Not Active | IC50 [7]: 2.2 µM

Structure (SMILES): COc1ccc(-c2cccc(Nc3cc(=O)n(O)c(=O)[nH]3)c2)c(OC)c1
IC50 ([1]; read-out: IC50): 310 nM | IC50 ([2]; read-out: IC50): 0.54 µM | IC50 ([3]; read-out: IC50): 2.4 µM | IC50 ([5]; read-out: IC50): 3.2 µM | IC50 [7]: 1.2 µM

Structure (SMILES): COc1ccc(-c2ccccc2Oc2cc(=O)n(O)c(=O)n2C)cc1
IC50 ([1]; read-out: IC50): 2300 nM | IC50 [2]: Not Active | IC50 ([3]; read-out: IC50): 22 µM | IC50 ([4]; read-out: IC50): 6400 nM | IC50 [5]: Not Active | CC50 [6]: 6 µM | IC50 [7]: 1 µM

Structure (SMILES): Cn1c(Nc2ccc(-c3cccc(C#N)c3)cc2)cc(=O)n(O)c1=O
IC50 ([1]; read-out: IC50): 1200 nM | IC50 ([2]; read-out: IC50): 3.7 µM | IC50 ([3]; read-out: IC50): 3.3 µM | IC50 ([4]; read-out: IC50): 900 nM | IC50 [5]: Not Active | CC50 [6]: 25 µM | IC50 [7]: 30 µM

Structure (SMILES): Cn1c(Oc2cccc(-c3cccc(O)c3)c2)cc(=O)n(O)c1=O
IC50 ([1]; read-out: IC50): 900 nM | IC50 ([2]; read-out: IC50): 12 µM | IC50 ([3]; read-out: IC50): 4.3 µM | IC50 [5]: Not Active | IC50 [7]: 7.1 µM

Structure (SMILES): COc1cccc(-c2ccc(Oc3cc(=O)n(O)c(=O)n3C)cc2)c1
IC50 ([1]; read-out: IC50): 2000 nM | IC50 ([2]; read-out: IC50): 16 µM | IC50 ([3]; read-out: IC50): 16 µM | IC50 ([4]; read-out: IC50): 5100 nM | IC50 [5]: Not Active | inhibition [9]: inactive | CC50 [6]: 6 µM

Structure (SMILES): Cn1c(Nc2cccc(-c3cccc(C#N)c3)c2)cc(=O)n(O)c1=O
IC50 ([1]; read-out: IC50): 1100 nM | IC50 ([2]; read-out: IC50): 3.2 µM | IC50 ([3]; read-out: IC50): 4.1 µM | IC50 ([4]; read-out: IC50): 1000 nM | IC50 ([5]; read-out: IC50): 5 µM | CC50 [6]: > 25 µM | IC50 [7]: 7.1 µM

Structure (SMILES): Cc1ccc(-c2cccc(Nc3cc(=O)n(O)c(=O)[nH]3)c2)cc1
IC50 ([1]; read-out: IC50): 380 nM | IC50 ([2]; read-out: IC50): 0.45 µM | IC50 ([3]; read-out: IC50): 0.44 µM | IC50 ([5]; read-out: IC50): 3.1 µM | IC50 [7]: 44 µM

Structure (SMILES): COc1cc(OC)cc(-c2ccc(Nc3cc(=O)n(O)c(=O)[nH]3)cc2)c1
IC50 ([1]; read-out: IC50): 190 nM | IC50 ([2]; read-out: IC50): 0.32 µM | IC50 ([3]; read-out: IC50): 0.25 µM | IC50 ([5]; read-out: IC50): 0.34 µM | IC50 [7]: 35 µM

Structure (SMILES): O=c1cc(Nc2cccc(-c3ccc(F)cc3)c2)[nH]c(=O)n1O
IC50 ([1]; read-out: IC50): 200 nM | IC50 ([2]; read-out: IC50): 0.3 µM | IC50 ([3]; read-out: IC50): 0.3 µM | IC50 ([4]; read-out: IC50): 150 nM | IC50 ([5]; read-out: IC50): 6.6 µM | CC50 [6]: > 25 µM | IC50 [7]: > 100 µM | Activity [8]: inactive

Structure (SMILES): COc1cccc(-c2ccc(Nc3cc(=O)n(O)c(=O)[nH]3)cc2)c1
CC50 [6]: > 25 µM | Activity [8]: inactive

Structure (SMILES): Cn1c(Oc2ccccc2-c2ccccc2)cc(=O)n(O)c1=O
IC50 [2]: Not Active | IC50 [3]: Not Active | IC50 [5]: Not Active | inhibition [9]: inactive | inhibition [11]: inactive | inhibition [13]: inactive

Structure (SMILES): Cc1ccc(-c2ccc(Nc3cc(=O)n(O)c(=O)[nH]3)cc2)cc1
IC50 ([1]; read-out: IC50): 400 nM | IC50 ([2]; read-out: IC50): 0.7 µM | IC50 ([3]; read-out: IC50): 0.5 µM | IC50 ([4]; read-out: IC50): 400 nM | IC50 ([5]; read-out: IC50): 5.7 µM | CC50 [6]: > 25 µM | IC50 [7]: 93 µM | Activity [8]: inactive

Structure (SMILES): COc1ccc(-c2ccc(Nc3cc(=O)n(O)c(=O)n3C)cc2)cc1
IC50 ([2]; read-out: IC50): 6.6 µM | IC50 ([3]; read-out: IC50): 5 µM | IC50 ([4]; read-out: IC50): 900 nM | IC50 [5]: Not Active | CC50 [6]: 5 µM | IC50 [7]: 4.4 µM

Structure (SMILES): COc1cccc(OC)c1-c1cccc(Nc2cc(=O)n(O)c(=O)[nH]2)c1
IC50 ([1]; read-out: IC50): 510 nM | IC50 ([2]; read-out: IC50): 0.7 µM | IC50 ([3]; read-out: IC50): 0.47 µM | IC50 ([5]; read-out: IC50): 1.7 µM | IC50 [7]: 1.3 µM
